Laboratory results reported in ChEMBL document CHEMBL4325889, “Natural products hybrids: 3,5,4'-Trimethoxystilbene-5,6,7-trimethoxyflavone chimeric analogs as potential cytotoxic agents against diverse human cancer cells” (Eur J Med Chem, 2019).

Experiments:
Type in all cases: functional
[1] = tested on: DU-145; assay: Growth inhibition of human DU145 cells at 10 uM after 48 hrs by SRB assay relative to control; conditions: DU-145, 48 h, read-out: GI
Outline: (§1)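 Screened at the National Cancer Institute by the standard NCI protocol using the sulforhodamine B assay, which measures cellular protein. Single dose of 10 µM. Result is percent growth inhibition; values above 100% mean cell number fell below the initial population. Values are the average of duplicates.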

[2] = tested on: UACC-257; assay: Growth inhibition of human UACC257 cells at 10 uM after 48 hrs by SRB assay relative to control; conditions: UACC-257, 48 h, read-out: GI
Outline: (§2)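 NCI screen against its human cancer cell line panel by the standard NCI protocol, SRB protein stain. Single dose of 10 μM. Percent growth inhibition versus control; values above 100% mean the cell population fell below the starting number. Each value is the mean of duplicates.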

[3] = tested on: HCT-116; assay: Growth inhibition of human HCT116 cells at 10 uM after 48 hrs by SRB assay relative to control; conditions: HCT-116, 48 h, read-out: GI; outline: as §1
[4] = tested on: HOP-92; assay: Growth inhibition of human HOP92 cells at 10 uM after 48 hrs by SRB assay relative to control; conditions: HOP-92, 48 h, read-out: GI; outline: as §1
[5] = tested on: HL-60(TB); assay: Growth inhibition of human HL-60(TB) cells at 10 uM after 48 hrs by SRB assay relative to control; conditions: HL-60, 48 h, read-out: GI
Outline: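 Run at NCI under its standard single-dose protocol against a leukemia cell panel. Cells were exposed to 10 µM; growth was read by sulforhodamine B staining of cellular protein and expressed as % growth inhibition versus untreated control. Values above 100% mean the cell population fell below the starting count (cytocidal). Each value is the average of duplicates.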

[6] = tested on: SF-539; assay: Growth inhibition of human SF539 cells at 10 uM after 48 hrs by SRB assay relative to control; conditions: SF-539, 48 h, read-out: GI; outline: as §1
[7] = tested on: NCI-H23; assay: Growth inhibition of human NCI-H23 cells at 10 uM after 48 hrs by SRB assay relative to control; conditions: NCI-H23, 48 h, read-out: GI; outline: as §1
[8] = tested on: CCRF-CEM; assay: Growth inhibition of human CCRF-CEM cells at 10 uM after 48 hrs by SRB assay relative to control; conditions: read-out: GI; outline: as §1
[9] = tested on: MDA-MB-468; assay: Growth inhibition of human MDA-MB-468 cells at 10 uM after 48 hrs by SRB assay relative to control; conditions: MDA-MB-468, 48 h, read-out: GI; outline: as §1
[10] = tested on: A549; assay: Growth inhibition of human A549 cells at 10 uM after 48 hrs by SRB assay relative to control; conditions: A549, 48 h, read-out: GI; outline: as §1
[11] = tested on: MCF7; assay: Growth inhibition of human MCF7 cells at 10 uM after 48 hrs by SRB assay relative to control; conditions: MCF7, 48 h, read-out: GI; outline: as §1
[12] = tested on: NCI-H226; assay: Growth inhibition of human NCI-H226 cells at 10 uM after 48 hrs by SRB assay relative to control; conditions: NCI-H226, 48 h, read-out: GI; outline: as §1
[13] = tested on: Malme-3M; assay: Growth inhibition of human MALME-3M cells at 10 uM after 48 hrs by SRB assay relative to control; conditions: read-out: GI; outline: as §1
[14] = tested on: RXF 393; assay: Growth inhibition of human RXF393 cells at 10 uM after 48 hrs by SRB assay relative to control; conditions: RXF 393, 48 h, read-out: GI; outline: as §1
[15] = tested on: IGROV-1; assay: Growth inhibition of human IGROV1 cells at 10 uM after 48 hrs by SRB assay relative to control; conditions: IGROV-1, 48 h, read-out: GI; outline: as §1
[16] = tested on: NCI/ADR-RES; assay: Growth inhibition of human NCI/ADR-RES cells at 10 uM after 48 hrs by SRB assay relative to control; conditions: read-out: GI; outline: as §1
[17] = tested on: 786-0; assay: Growth inhibition of human 786-0 cells at 10 uM after 48 hrs by SRB assay relative to control; conditions: 786-0, 48 h, read-out: GI; outline: as §1
[18] = tested on: SR; assay: Growth inhibition of human SR cells at 10 uM after 48 hrs by SRB assay relative to control; conditions: read-out: GI; outline: as §2
[19] = tested on: SF-295; assay: Growth inhibition of human SF295 cells at 10 uM after 48 hrs by SRB assay relative to control; conditions: SF-295, 48 h, read-out: GI; outline: as §1
[20] = tested on: HCT-15; assay: Growth inhibition of human HCT15 cells at 10 uM after 48 hrs by SRB assay relative to control; conditions: HCT-15, 48 h, read-out: GI; outline: as §1
[21] = tested on: HCC 2998; assay: Growth inhibition of human HCC2998 cells at 10 uM after 48 hrs by SRB assay relative to control; conditions: HCC 2998, 48 h, read-out: GI; outline: as §1
[22] = tested on: TK-10; assay: Growth inhibition of human TK10 cells at 10 uM after 48 hrs by SRB assay relative to control; conditions: TK-10, 48 h, read-out: GI; outline: as §2
[23] = tested on: Hs-578T; assay: Growth inhibition of human Hs 578T cells at 10 uM after 48 hrs by SRB assay relative to control; conditions: read-out: GI; outline: as §1
[24] = tested on: COLO 205; assay: Growth inhibition of human COLO205 cells at 10 uM after 48 hrs by SRB assay relative to control; conditions: COLO 205, 48 h, read-out: GI; outline: as §1
[25] = tested on: U-251; assay: Growth inhibition of human U251 cells at 10 uM after 48 hrs by SRB assay relative to control; conditions: U-251, 48 h, read-out: GI; outline: as §2
[26] = tested on: LOX IMVI; assay: Growth inhibition of human LOXIMVI cells at 10 uM after 48 hrs by SRB assay relative to control; conditions: read-out: GI; outline: as §1
[27] = tested on: SNB-75; assay: Growth inhibition of human SNB75 cells at 10 uM after 48 hrs by SRB assay relative to control; conditions: SNB-75, 48 h, read-out: GI; outline: as §2
[28] = tested on: SK-MEL-28; assay: Growth inhibition of human SK-MEL-28 cells at 10 uM after 48 hrs by SRB assay relative to control; conditions: SK-MEL-28, 48 h, read-out: GI; outline: as §1
[29] = tested on: SK-MEL-5; assay: Growth inhibition of human SK-MEL-5 cells at 10 uM after 48 hrs by SRB assay relative to control; conditions: SK-MEL-5, 48 h, read-out: GI; outline: as §1
[30] = tested on: NCI-H322M; assay: Growth inhibition of human NCI-H322M cells at 10 uM after 48 hrs by SRB assay relative to control; conditions: read-out: GI; outline: as §1
[31] = tested on: SN12C; assay: Growth inhibition of human SN12C cells at 10 uM after 48 hrs by SRB assay relative to control; conditions: read-out: GI; outline: as §1
[32] = tested on: K562; assay: Growth inhibition of human K562 cells at 10 uM after 48 hrs by SRB assay relative to control; conditions: K562, 48 h, read-out: GI; outline: as §1
[33] = tested on: RPMI-8226; assay: Growth inhibition of human RPMI8226 cells at 10 uM after 48 hrs by SRB assay relative to control; conditions: RPMI-8226, 48 h, read-out: GI; outline: as §1
[34] = tested on: SK-MEL-2; assay: Growth inhibition of human SK-MEL-2 cells at 10 uM after 48 hrs by SRB assay relative to control; conditions: SK-MEL-2, 48 h, read-out: GI; outline: as §1

`COc1cc(NC(=O)c2cccc(-c3cc(=O)c4c(OC)c(OC)c(OC)cc4o3)c2)cc(OC)c1OC` gave an inhibition of growth at 10 µM [1] of 45.7%, an inhibition of growth at 10 µM [2] of 47.2% and an inhibition of growth at 10 µM [3] of 51.4%. It also gave an inhibition of growth at 10 µM [4] of 75.3%, an inhibition of growth at 10 µM [5] of 64% and an inhibition of growth at 10 µM [6] of 47.4%. It also gave an inhibition of growth at 10 µM [7] of 51.2%, an inhibition of growth at 10 µM [8] of 68.7% and an inhibition of growth at 10 µM [9] of 52.6%. It also gave an inhibition of growth at 10 µM [10] of 56.5%, an inhibition of growth at 10 µM [11] of 65.7% and an inhibition of growth at 10 µM [12] of 41.5%. The inhibition of growth at 10 µM [13] was 43.6%, the inhibition of growth at 10 µM [14] was 46.8% and the inhibition of growth at 10 µM [15] was 48.2%. The inhibition of growth at 10 µM [16] was 48.9%, the inhibition of growth at 10 µM [17] was 68.2% and the inhibition of growth at 10 µM [18] was 70.2%. It also gave an inhibition of growth at 10 µM [19] of 55%, an inhibition of growth at 10 µM [20] of 59.3% and an inhibition of growth at 10 µM [21] of 25.9%. The inhibition of growth at 10 µM [22] was 30.6%, the inhibition of growth at 10 µM [23] was 90.8% and the inhibition of growth at 10 µM [24] was 55.7%. The inhibition of growth at 10 µM [25] was 55.1%, the inhibition of growth at 10 µM [26] was 75.6% and the inhibition of growth at 10 µM [27] was 25.3%. For the same molecule, the inhibition of growth at 10 µM [28] was 36.5%, the inhibition of growth at 10 µM [29] was 91.7% and the inhibition of growth at 10 µM [30] was 30.5%. For the same molecule, the inhibition of growth at 10 µM [31] was 54.1%, the inhibition of growth at 10 µM [32] was 72.4% and the inhibition of growth at 10 µM [33] was 99.7%. For the same molecule, the inhibition of growth at 10 µM [34] was 58.3%.
